{
  "source": "ChEMBL document CHEMBL4308913",
  "about": "“In silico, NMR and pharmacological evaluation of an hydroxyoxindole cholinesterase inhibitor” (Bioorg Med Chem, 2019)",
  "key": {"Mus musculus": {"tested_on": "Mus musculus", "assay": "In vivo inhibition of BuChE in Swiss mouse liver at 3 to 6 mg/kg, iv by Ellman's assay", "format": "functional, organism-based"}, "[1]": {"assay": "Acute toxicity in iv dosed Swiss mouse", "settings": "in vivo"}, "[2]": {"assay": "Toxicity against Artemia salina larvae assessed as larval mortality at 1000 ug/mL after 24 hrs relative to control", "format": "organism-based", "settings": "in vivo, at 1000 µg/mL"}, "Artemia salina [3]": {"tested_on": "Artemia salina", "assay": "Toxicity against Artemia salina larvae assessed as larval mortality after 24 hrs", "format": "organism-based", "settings": "in vivo", "procedure,_shortened": "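A. salina nauplii were run per the Artoxkit M protocol: samples in saline were diluted 1:10 into saline medium, 10 larvae per well. Plates were held 24 h at 25 °C, and dead nauplii were counted by stereomicroscope. There were nine repeats per concentration, and LC50 came from dose-response. Negative controls were saline with and without 5% DMSO; potassium dichromate positive control ran 3.125–150 μg mL-1.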"}, "Artemia salina [4]": {"tested_on": "Artemia salina", "assay": "Toxicity against Artemia salina larvae assessed as larval mortality at 100 ug/mL after 24 hrs relative to control", "format": "organism-based", "settings": "in vivo"}, "Cholinesterase [5]": {"target": "Cholinesterase (Mus musculus, UniProt Q03311)", "sequence (Q03311 whole entry)": "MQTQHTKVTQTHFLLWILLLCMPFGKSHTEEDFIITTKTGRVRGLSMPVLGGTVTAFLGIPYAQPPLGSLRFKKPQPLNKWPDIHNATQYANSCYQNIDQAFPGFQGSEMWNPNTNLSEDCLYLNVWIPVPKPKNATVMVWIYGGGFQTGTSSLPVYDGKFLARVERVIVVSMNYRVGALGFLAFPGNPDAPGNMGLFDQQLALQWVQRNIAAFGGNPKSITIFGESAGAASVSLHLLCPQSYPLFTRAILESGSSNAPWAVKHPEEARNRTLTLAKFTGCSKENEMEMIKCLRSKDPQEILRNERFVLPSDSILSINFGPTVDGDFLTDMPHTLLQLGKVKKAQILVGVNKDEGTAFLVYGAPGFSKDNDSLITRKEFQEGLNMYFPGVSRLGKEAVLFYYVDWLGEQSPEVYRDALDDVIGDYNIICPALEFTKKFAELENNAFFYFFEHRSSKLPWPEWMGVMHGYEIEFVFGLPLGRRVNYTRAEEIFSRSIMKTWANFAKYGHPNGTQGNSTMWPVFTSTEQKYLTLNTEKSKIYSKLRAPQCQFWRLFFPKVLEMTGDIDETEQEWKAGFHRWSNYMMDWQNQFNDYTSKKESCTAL", "assay": "Inhibition of BuChE in Swiss mouse liver homogenate by Ellman's assay", "format": "tissue-based", "procedure,_shortened": "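Swiss mouse livers from 8-week-old males were washed in ice-cold 0.2 M potassium phosphate, pH 7.6, then homogenized 1:10 w/v in 0.1 M phosphate, pH 7.6. Homogenates were spun at 1000 g, 4 °C, 15 min. Compounds were made up in 0.2 M phosphate, pH 7.6. Activity was read by modified Ellman's method, with protein by Lowry. IC50 came from dose-response, triplicate means ± SD.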"}, "[6]": {"assay": "Acute oral toxicity in Swiss mouse by OECD up and down test guideline method", "settings": "in vivo"}, "Cholinesterase [7]": {"target": "T1, Cholinesterase (Equus caballus, UniProt P81908)", "T1 sequence (P81908 whole entry)": "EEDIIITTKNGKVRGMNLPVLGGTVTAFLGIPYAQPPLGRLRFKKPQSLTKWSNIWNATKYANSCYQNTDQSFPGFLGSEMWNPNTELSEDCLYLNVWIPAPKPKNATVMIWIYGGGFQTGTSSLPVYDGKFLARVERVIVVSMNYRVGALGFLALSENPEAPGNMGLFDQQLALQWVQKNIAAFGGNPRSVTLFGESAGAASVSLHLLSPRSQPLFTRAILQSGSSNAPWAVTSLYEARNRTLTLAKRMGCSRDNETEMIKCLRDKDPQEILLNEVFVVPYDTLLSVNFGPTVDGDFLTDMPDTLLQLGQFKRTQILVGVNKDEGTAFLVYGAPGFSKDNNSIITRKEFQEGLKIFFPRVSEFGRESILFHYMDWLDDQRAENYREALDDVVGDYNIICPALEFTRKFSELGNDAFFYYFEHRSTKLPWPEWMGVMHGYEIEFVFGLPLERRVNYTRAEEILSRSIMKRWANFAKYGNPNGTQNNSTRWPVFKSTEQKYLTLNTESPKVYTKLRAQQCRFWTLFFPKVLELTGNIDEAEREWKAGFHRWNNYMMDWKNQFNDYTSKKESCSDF", "assay": "Inhibition of equine serum BuChE"}, "Acetylcholinesterase [8]": {"target": "Acetylcholinesterase (Electrophorus electricus, UniProt O42275)", "sequence (O42275 whole entry)": "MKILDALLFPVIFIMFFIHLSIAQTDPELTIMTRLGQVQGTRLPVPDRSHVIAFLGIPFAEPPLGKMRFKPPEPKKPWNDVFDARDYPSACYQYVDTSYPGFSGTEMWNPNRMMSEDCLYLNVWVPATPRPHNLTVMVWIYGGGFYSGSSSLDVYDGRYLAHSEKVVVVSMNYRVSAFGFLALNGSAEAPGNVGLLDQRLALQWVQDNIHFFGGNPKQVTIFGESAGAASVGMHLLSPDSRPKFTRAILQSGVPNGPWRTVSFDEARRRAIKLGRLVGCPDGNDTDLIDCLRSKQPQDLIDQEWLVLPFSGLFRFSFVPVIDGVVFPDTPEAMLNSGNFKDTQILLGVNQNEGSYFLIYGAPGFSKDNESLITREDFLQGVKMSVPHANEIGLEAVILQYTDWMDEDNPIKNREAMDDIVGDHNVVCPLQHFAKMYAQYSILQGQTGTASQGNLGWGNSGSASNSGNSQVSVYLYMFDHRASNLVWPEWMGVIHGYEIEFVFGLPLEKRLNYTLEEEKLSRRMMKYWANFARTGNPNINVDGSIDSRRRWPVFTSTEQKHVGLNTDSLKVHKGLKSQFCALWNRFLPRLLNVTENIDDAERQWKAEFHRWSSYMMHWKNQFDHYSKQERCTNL", "assay": "Inhibition of electrophorus electricus AChE"}, "[9]": {"target": "Cholinesterase (Equus caballus) (UniProt P81908)", "sequence (P81908 whole entry)": "as the sequence (P81908 whole entry) above", "assay": "Competitive inhibition of equine BuChE by Cornish-Bowden analysis"}, "Acetylcholinesterase [10]": {"target": "T2, Acetylcholinesterase (Mus musculus, UniProt P21836)", "T2 sequence (P21836 whole entry)": "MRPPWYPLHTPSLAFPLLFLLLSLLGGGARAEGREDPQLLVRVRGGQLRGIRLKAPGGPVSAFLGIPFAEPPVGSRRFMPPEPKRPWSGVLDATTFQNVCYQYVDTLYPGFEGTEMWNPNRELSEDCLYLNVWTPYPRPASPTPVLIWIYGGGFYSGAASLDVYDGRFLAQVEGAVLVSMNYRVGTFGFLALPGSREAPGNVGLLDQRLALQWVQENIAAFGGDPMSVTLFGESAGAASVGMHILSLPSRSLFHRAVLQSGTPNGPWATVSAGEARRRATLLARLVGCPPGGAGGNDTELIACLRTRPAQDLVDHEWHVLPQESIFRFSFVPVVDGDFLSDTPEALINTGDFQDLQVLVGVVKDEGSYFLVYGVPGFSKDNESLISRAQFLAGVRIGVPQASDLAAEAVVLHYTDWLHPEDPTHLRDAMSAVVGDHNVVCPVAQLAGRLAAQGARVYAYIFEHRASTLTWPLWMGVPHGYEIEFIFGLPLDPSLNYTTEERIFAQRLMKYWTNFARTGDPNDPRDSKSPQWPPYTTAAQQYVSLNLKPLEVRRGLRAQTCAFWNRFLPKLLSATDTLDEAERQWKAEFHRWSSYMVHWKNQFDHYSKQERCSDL", "assay": "Inhibition of AChE in Swiss mouse liver homogenate using acetylthiocholine iodide as substrate by Ellman's assay"}, "Cholinesterase [11]": {"target": "T1, Cholinesterase", "assay": "Reversible competitive inhibition of equine BuChE by Lineweaver-burk plot analysis"}, "Cholinesterase [12]": {"target": "T1, Cholinesterase", "assay": "Inhibition of equine serum BuChE after 15 mins"}},
  "note": "pIC50, pKi: −log10 of the molar value. Activity calls are given as the source filed them. The calls are words filed in the database; no cut-off is given here.",
  "data": [
    {"compound": "COc1cc2c(cc1OC)C(=O)C(CC1CCN(Cc3ccccc3)CC1)C2", "note": "(stereo not drawn) [DONEPEZIL]", "values": [
      {"measurement": "inhibition", "setting": "Mus musculus", "value": "Active"},
      {"measurement": "LD50", "setting": "[1]", "value": 3.7, "unit": "mg/kg"},
      {"measurement": "mortality at 24 h, 1000 ug/mL", "setting": "[2]", "value": 26, "unit": "%"}
    ]},
    {"compound": "POTASSIUM DICHROMATE", "values": [
      {"measurement": "LC50", "setting": "Artemia salina [3]", "value": 15.04, "unit": "µg/mL"},
      {"measurement": "Activity", "setting": "Artemia salina [4]", "value": 100, "unit": "%"}
    ]},
    {"compound": "Cl.O=C1N(CC2CCNCC2)c2ccccc2C1(O)c1ccccc1", "note": "(racemic)", "values": [
      {"measurement": "pIC50", "setting": "Cholinesterase [5]", "value": 3.36},
      {"measurement": "inhibition", "setting": "Mus musculus", "value": "Active"},
      {"measurement": "LD50", "setting": "[6]", "value": 100, "unit": "mg/kg"},
      {"measurement": "pIC50", "setting": "Cholinesterase [7]", "value": 4.74},
      {"measurement": "pIC50", "setting": "Acetylcholinesterase [8]", "value": 3.30},
      {"measurement": "inhibition", "setting": "[9]", "value": "Active"},
      {"measurement": "pIC50", "setting": "Acetylcholinesterase [10]", "value": 3.25},
      {"measurement": "pKi", "setting": "Cholinesterase [11]", "value": 4.39},
      {"measurement": "mortality at 24 h, 1000 ug/mL", "setting": "[2]", "value": 5, "unit": "%"}
    ]},
    {"compound": "O=C1N(CC2CCN(Cc3ccccc3)CC2)c2ccccc2C1(O)c1ccccc1", "note": "(racemic)", "values": [
      {"measurement": "pIC50", "setting": "Acetylcholinesterase [8]", "value": 3.71},
      {"measurement": "pIC50", "setting": "Cholinesterase [12]", "value": 5.18}
    ]},
    {"compound": "O=C1N(Cc2ccccc2)c2ccccc2C1(O)c1ccccc1", "note": "(racemic)", "values": [
      {"measurement": "pIC50", "setting": "Cholinesterase [7]", "value": 5.13},
      {"measurement": "pIC50", "setting": "Acetylcholinesterase [8]", "value": 3.62}
    ]}
  ]
}
